From ChEMBL document CHEMBL1129036, “Bisindolylmaleimides linked to DNA minor groove binding lexitropsins: synthesis, inhibitory activity against topoisomerase I, and biological evaluation” (J Med Chem, 1996)
Converted amounts (≈) assume the structure as drawn.

Columns and labels:
[1] = molecular target: T1, DNA topoisomerase 1 (Homo sapiens) (UniProt P11387); assay: Topoisomerase I […] was evaluated by Fluorescence assay using Ethidium Bromide after heat denaturation of pBR322 DNA at concentration 100 uM; details: Escherichia coli
T1 sequence (whole entry): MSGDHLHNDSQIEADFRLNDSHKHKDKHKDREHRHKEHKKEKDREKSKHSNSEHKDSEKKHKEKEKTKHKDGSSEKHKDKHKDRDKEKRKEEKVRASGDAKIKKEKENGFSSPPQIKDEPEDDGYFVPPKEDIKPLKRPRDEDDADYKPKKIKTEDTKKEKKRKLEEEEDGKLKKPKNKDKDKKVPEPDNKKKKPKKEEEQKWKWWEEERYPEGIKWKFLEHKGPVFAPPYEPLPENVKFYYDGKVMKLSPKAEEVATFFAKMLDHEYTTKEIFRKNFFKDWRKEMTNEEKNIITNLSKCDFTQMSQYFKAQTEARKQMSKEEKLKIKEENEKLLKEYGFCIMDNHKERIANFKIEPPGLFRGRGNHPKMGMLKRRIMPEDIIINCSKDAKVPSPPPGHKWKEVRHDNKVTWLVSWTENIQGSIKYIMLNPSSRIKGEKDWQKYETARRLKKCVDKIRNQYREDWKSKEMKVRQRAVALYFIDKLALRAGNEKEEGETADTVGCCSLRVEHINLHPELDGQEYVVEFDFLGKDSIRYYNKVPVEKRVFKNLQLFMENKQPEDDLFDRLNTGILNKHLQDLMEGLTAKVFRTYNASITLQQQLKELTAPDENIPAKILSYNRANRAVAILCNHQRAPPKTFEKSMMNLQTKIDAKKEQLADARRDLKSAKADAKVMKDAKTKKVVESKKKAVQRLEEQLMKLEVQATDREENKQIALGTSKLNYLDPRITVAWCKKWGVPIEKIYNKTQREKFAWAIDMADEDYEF
Method in brief: (§1)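 0.25 µg pBR322 DNA incubated with ligand alone, no enzyme, 30 min at 37 °C. Ethidium bromide buffer added (0.5 µg/mL EtBr, 20 mM K₃PO₄, 0.5 mM EDTA, pH 12). Fluorescence measured at ex 525/em 600 nm before and after heat denaturation of DNA; percent change vs control.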

[2] = molecular target: T1, DNA topoisomerase 1 (Homo sapiens); assay: Topoisomerase I […] was evaluated by Fluorescence assay using Ethidium Bromide after heat denaturation of pBR322 DNA at concentration 250 uM; details: Escherichia coli; method in brief: as §1
[3] = molecular target: T1, DNA topoisomerase 1 (Homo sapiens); assay: Topoisomerase I […] was evaluated by Fluorescence assay using Ethidium Bromide after heat denaturation of pBR322 DNA at concentration 25 uM; details: Escherichia coli; at 25 µM
Method in brief: (§2)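 0.25 µg pBR322 DNA incubated with ligand for 30 min at 37 °C without topoisomerase I (DNA and compound only). Ethidium bromide buffer then added (0.5 µg/mL ethidium bromide, 20 mM K₃PO₄, 0.5 mM EDTA, pH 12). Fluorescence read at excitation 525 nm and emission 600 nm, before and after heat denaturation of the DNA. Reported as percent change from control.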

[4] = molecular target: T1, DNA topoisomerase 1 (Homo sapiens); assay: Topoisomerase I DNA relaxation activity was evaluated by Agarose Gel Electrophoresis test at concentration 100 uM; details: Escherichia coli
Method in brief: (§3)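 Relaxation of 0.25 µg supercoiled pBR322 DNA by 0.5 unit topoisomerase I, 30 min at 37 °C with ligand (25–250 µM), final volume 10 µL. SDS-containing loading buffer added, further 30 min at 37 °C. Agarose gel run overnight, stained with ethidium bromide (0.5 µg/mL), photographed. Percent supercoiled DNA remaining by laser densitometry, scored in bands (<10% to 75–100%).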

[5] = molecular target: T1, DNA topoisomerase 1 (Homo sapiens); assay: Topoisomerase I DNA relaxation activity was evaluated by Agarose Gel Electrophoresis test at concentration 250 uM; details: Escherichia coli; method in brief: as §3
[6] = molecular target: T1, DNA topoisomerase 1 (Homo sapiens); assay: Topoisomerase I DNA relaxation activity was evaluated by Agarose Gel Electrophoresis test at concentration 25 uM; details: Escherichia coli; at 25 µM
Method in brief: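 0.25 µg supercoiled pBR322 DNA and 0.5 unit topoisomerase I incubated with ligand for 30 min at 37 °C (10 µL final). Equal volume loading buffer with SDS added, a further 30 min at 37 °C, agarose gel run overnight, ethidium bromide stained. Supercoiled DNA remaining quantified by laser densitometry of the photographed gel. Scored as % inhibition bands (<10% to 75-100%).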

[7] = molecular target: T1, DNA topoisomerase 1 (Homo sapiens); assay: Topoisomerase I DNA relaxation activity was evaluated by Agarose Gel Electrophoresis test at concentration 50 uM; details: Escherichia coli; method in brief: as §3
[8] = molecular target: T1, DNA topoisomerase 1 (Homo sapiens); assay: Topoisomerase I DNA relaxation activity was evaluated by Fluorescence assay using Ethidium Bromide after heat denaturation of pBR322 DNA at concentration 100 uM; details: Escherichia coli
Method in brief: (§4)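 0.25 µg pBR322 DNA with ligand plus topoisomerase I (0.5 unit), 30 min at 37 °C. Then ethidium bromide buffer added (0.5 µg/mL EtBr, 20 mM K₃PO₄, 0.5 mM EDTA, pH 12). Fluorescence read at ex 525/em 600 nm before and after heat denaturation of DNA; percent change vs control.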

[9] = molecular target: T1, DNA topoisomerase 1 (Homo sapiens); assay: Topoisomerase I DNA relaxation activity was evaluated by Fluorescence assay using Ethidium Bromide after heat denaturation of pBR322 DNA at concentration 25 uM; details: Escherichia coli; at 25 µM
Method in brief: as §2, with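 “ligand and topoisomerase I (0.5 unit)” for “ligand”, “°C.” for “°C without topoisomerase I (DNA and compound only).”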

[10] = molecular target: T1, DNA topoisomerase 1 (Homo sapiens); assay: Topoisomerase I DNA relaxation activity was evaluated by Fluorescence assay using Ethidium Bromide after heat denaturation of pBR322 DNA at concentration 50 uM; details: Escherichia coli; method in brief: as §4
[11] = molecular target: T1, DNA topoisomerase 1 (Homo sapiens); assay: Topoisomerase I DNA relaxation activity was evaluated by Fluorescence assay using Ethidium Bromide before heat denaturation of pBR322 DNA at concentration 100 uM; details: Escherichia coli; method in brief: as §4
[12] = molecular target: T1, DNA topoisomerase 1 (Homo sapiens); assay: Topoisomerase I DNA relaxation activity was evaluated by Fluorescence assay using Ethidium Bromide before heat denaturation of pBR322 DNA at concentration 250 uM; details: Escherichia coli; method in brief: as §4
[13] = molecular target: T1, DNA topoisomerase 1 (Homo sapiens); assay: Topoisomerase I DNA relaxation activity was evaluated by Fluorescence assay using Ethidium Bromide before heat denaturation of pBR322 DNA at concentration 25 uM; details: Escherichia coli; at 25 µM
Method in brief: as §2, with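 “ligand and topoisomerase I (0.5 unit)” for “ligand”, “°C.” for “°C without topoisomerase I (DNA and compound only).”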

[14] = molecular target: T1, DNA topoisomerase 1 (Homo sapiens); assay: Topoisomerase I DNA relaxation activity was evaluated by Fluorescence assay using Ethidium Bromide before heat denaturation of pBR322 DNA at concentration 50 uM; details: Escherichia coli; method in brief: as §4
[15] = molecular target: T1, DNA topoisomerase 1 (Homo sapiens); assay: Topoisomerase I […] was evaluated by Fluorescence assay using Ethidium Bromide after heat denaturation of pBR322 DNA at concentration 50 uM; details: Escherichia coli; method in brief: as §1
[16] = molecular target: T1, DNA topoisomerase 1 (Homo sapiens); assay: Topoisomerase I […] was evaluated by Fluorescence assay using Ethidium Bromide before heat denaturation of pBR322 DNA at concentration 100 uM; details: Escherichia coli; method in brief: as §1
[17] = molecular target: T1, DNA topoisomerase 1 (Homo sapiens); assay: Topoisomerase I […] was evaluated by Fluorescence assay using Ethidium Bromide before heat denaturation of pBR322 DNA at concentration 250 uM; details: Escherichia coli; method in brief: as §1
[18] = molecular target: T1, DNA topoisomerase 1 (Homo sapiens); assay: Topoisomerase I […] was evaluated by Fluorescence assay using Ethidium Bromide before heat denaturation of pBR322 DNA at concentration 25 uM; details: Escherichia coli; at 25 µM; method in brief: as §2
[19] = molecular target: T1, DNA topoisomerase 1 (Homo sapiens); assay: Topoisomerase I […] was evaluated by Fluorescence assay using Ethidium Bromide before heat denaturation of pBR322 DNA at concentration 50 uM; details: Escherichia coli; method in brief: as §1
[20] = molecular target: T1, DNA topoisomerase 1 (Homo sapiens); assay: Topoisomerase I DNA relaxation activity was evaluated by Fluorescence assay using Ethidium Bromide after heat denaturation of pBR322 DNA at concentration 250 uM; details: Escherichia coli; method in brief: as §4
[21] = In vitro cytotoxicity against KB cancer cell line (ATCC CCL 17).; assay type: cell-based; details: human, KB cancer cells (ATCC CCL 17); read-out: TD50 (the source's name)
Method in brief: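 KB cells grown in Eagle's MEM with 10% calf serum, 37 °C, humidified 5% CO₂. Seeded at 3 × 10³ cells/mL, cultured 24 h, then compound added in triplicate at several concentrations for 3 days. TD50 is the concentration giving 50% reduction in cell count; average of ≥3 determinations.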

[22] = molecular target: T1, DNA topoisomerase 1 (Homo sapiens); details: Escherichia coli; at 25 µM
[23] = molecular target: T1, DNA topoisomerase 1 (Homo sapiens); details: Escherichia coli; at 25 µM; remark: listed apart in the source

Structure (SMILES)	Change [1] [%]	Change [2] [%]	Change [3] [%]	inhibition [4] [%]	inhibition [5] [%]	inhibition [6] [%]	inhibition [7] [%]	Change [8] [%]	Change [9] [%]	Change [10] [%]	Change [11] [%]	Change [12] [%]	Change [14] [%]	Change [15] [%]	Change [16] [%]	Change [17] [%]	Change [18] [%]	Change [19] [%]	Change [20] [%]	CC50 [21] [µg/mL]	also measured
COC(=O)c1cc(NC(=O)c2cc(NC(=O)c3cc(NC(=O)Cn4cc(C5=C(c6c[nH]c7ccccc67)C(=O)NC5=O)c5ccccc54)cn3C)cn2C)cn1C	17	20	14	0	0	0	0	0	6	9	15	36	9	17	33	52	11	25	3	77.3 (≈ 101 µM)	Change [13]: 1%
CN(C)CCCNC(=O)c1cc(NC(=O)c2cc(NC(=O)c3cc(NC(=O)Cn4cc(C5=C(c6c[nH]c7ccccc67)C(=O)NC5=O)c5ccccc54)cn3C)cn2C)cn1C	13	4	6	75	100	25	50	15	3	7	20	14	15	15	24	28	28	26	13	> 100	Change [13]: 11%
CC[C@@]1(O)C(=O)OCc2c1cc1n(c2=O)Cc2cc3ccccc3nc2-1 [CAMPTOTHECIN]								3		7	3		12							0.01 (≈ 0.0287 µM)	Change [22]: 7%; Change [23]: 6%
COC(=O)c1cc(NC(=O)Cn2cc(C3=C(c4c[nH]c5ccccc45)C(=O)NC3=O)c3ccccc32)cn1C	14	17	15	0	0	0	0	12		18	3	1	1	12	6	2	2	3	9	53.2 (≈ 102 µM)	Change [22]: 18%; Change [23]: 1%
COC(=O)c1cc(NC(=O)c2cc(NC(=O)Cn3cc(C4=C(c5c[nH]c6ccccc56)C(=O)NC4=O)c4ccccc43)cn2C)cn1C	15	10	4	0	0	0	0	12	13	7	1	24	2	15	2	33	5	3	3	58 (≈ 90.1 µM)	Change [13]: 3%
CN(C)CCCNC(=O)c1cc(NC(=O)Cn2cc(C3=C(c4c[nH]c5ccccc45)C(=O)NC3=O)c3ccccc32)cn1C	3	2	12	< 10	25	0	0	0		0	6	10	5	7	6	18	1	1	3	84 (≈ 142 µM)	Change [22]: 6%; Change [23]: 3%
CN(C)CCCNC(=O)c1cc(NC(=O)c2cc(NC(=O)Cn3cc(C4=C(c5c[nH]c6ccccc56)C(=O)NC4=O)c4ccccc43)cn2C)cn1C	12	14	5	50	75	< 10	25	15	3	4	18	14	10	3	21	32	2	14	9	92.3 (≈ 129 µM)	Change [13]: 7%
